This is an account of results in ChEMBL document CHEMBL3865805, “Discovery and antiplatelet activity of a selective PI3Kβ inhibitor (MIPS-9922)” (Eur J Med Chem, 2016).

The source made the active and inactive calls. The rule behind the calls is not given here.

Data set [1] has as its target T1, Phosphatidylinositol 4,5-bisphosphate 3-kinase catalytic subunit beta isoform (Homo sapiens, UniProt P42338). In words: Inhibition of PI3Kbeta (unknown origin) expressed in baculovirus-infected fall armyworm sf21 cells co-expressing p85 by kinase-glo luminescence assay. The method in brief: (§1)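 Recombinant p110 isoforms made by baculovirus in Sf21 cells. Kinase activity read by Kinase-Glo luminescence at 10 µM ATP. IC50 taken as the mean of at least two duplicate experiments.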
(In general: Kinase-Glo reads ATP consumption through a luciferase reaction.)
Target sequence in this assay (P42338 whole entry, canonical isoform): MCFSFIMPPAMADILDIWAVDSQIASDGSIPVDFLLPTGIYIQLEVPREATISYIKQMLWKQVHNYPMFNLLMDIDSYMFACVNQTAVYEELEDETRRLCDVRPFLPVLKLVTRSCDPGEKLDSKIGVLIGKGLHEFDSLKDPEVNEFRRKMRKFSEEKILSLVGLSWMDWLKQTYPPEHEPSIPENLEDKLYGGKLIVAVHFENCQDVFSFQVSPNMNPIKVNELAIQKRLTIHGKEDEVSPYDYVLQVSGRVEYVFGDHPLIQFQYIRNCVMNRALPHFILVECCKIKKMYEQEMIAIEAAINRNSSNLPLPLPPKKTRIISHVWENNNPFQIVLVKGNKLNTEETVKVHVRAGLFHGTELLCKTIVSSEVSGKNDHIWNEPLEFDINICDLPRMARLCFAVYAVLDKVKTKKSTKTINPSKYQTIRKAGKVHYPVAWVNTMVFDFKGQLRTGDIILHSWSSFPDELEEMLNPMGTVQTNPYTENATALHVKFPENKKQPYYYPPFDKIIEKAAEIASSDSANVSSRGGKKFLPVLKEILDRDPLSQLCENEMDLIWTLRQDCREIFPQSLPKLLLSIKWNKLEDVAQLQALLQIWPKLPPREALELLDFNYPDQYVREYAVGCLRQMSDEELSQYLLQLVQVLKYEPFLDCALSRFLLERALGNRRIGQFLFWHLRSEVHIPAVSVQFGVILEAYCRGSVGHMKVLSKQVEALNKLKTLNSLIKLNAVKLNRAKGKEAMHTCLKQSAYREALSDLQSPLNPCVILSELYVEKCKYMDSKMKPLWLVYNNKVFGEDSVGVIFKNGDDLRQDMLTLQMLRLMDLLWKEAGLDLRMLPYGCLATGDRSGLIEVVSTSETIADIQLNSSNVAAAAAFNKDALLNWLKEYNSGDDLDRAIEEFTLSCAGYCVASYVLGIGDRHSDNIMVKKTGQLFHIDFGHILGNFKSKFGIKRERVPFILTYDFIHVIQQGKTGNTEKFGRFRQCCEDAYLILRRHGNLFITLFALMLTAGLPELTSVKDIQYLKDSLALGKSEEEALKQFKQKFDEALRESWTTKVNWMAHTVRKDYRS

In data set [2] the target is T2, Phosphatidylinositol 4,5-bisphosphate 3-kinase catalytic subunit delta isoform (Homo sapiens, UniProt O00329).
T2 sequence (O00329 whole entry): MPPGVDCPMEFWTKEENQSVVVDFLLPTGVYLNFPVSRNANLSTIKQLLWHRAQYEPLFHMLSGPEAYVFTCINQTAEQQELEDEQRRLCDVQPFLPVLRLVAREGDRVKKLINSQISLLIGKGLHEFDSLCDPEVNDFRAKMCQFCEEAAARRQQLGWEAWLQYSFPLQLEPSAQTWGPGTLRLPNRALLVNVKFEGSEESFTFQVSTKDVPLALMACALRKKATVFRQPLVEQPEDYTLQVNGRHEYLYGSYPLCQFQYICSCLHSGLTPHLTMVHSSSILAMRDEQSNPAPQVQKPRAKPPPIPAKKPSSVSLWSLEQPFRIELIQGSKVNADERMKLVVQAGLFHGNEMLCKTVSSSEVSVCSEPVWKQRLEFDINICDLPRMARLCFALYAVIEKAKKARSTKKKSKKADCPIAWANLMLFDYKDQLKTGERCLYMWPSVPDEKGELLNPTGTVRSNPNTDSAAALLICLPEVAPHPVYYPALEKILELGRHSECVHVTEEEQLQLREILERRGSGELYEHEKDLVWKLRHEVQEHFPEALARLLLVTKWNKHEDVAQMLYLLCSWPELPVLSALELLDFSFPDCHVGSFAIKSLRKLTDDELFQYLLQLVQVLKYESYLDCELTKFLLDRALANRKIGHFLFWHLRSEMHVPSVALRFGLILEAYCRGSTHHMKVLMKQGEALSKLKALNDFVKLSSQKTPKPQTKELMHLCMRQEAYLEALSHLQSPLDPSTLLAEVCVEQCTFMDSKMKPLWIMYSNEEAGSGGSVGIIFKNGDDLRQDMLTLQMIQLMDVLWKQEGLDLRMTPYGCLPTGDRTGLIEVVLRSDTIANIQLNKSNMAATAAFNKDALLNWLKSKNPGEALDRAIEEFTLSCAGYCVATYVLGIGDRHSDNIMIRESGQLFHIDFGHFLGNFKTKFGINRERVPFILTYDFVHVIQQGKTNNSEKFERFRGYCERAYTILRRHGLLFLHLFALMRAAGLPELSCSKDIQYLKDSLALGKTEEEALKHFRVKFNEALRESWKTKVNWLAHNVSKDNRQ
In words: Inhibition of PI3Kdelta (unknown origin) expressed in baculovirus-infected fall armyworm sf21 cells co-expressing p85 by kinase-glo luminescence assay. The essentials:
as §1

Data set [3] has as its target T1, Phosphatidylinositol 4,5-bisphosphate 3-kinase catalytic subunit beta isoform. In words: Inhibition of PI3Kbeta in human washed platelets assessed as suppression of ADP-induced platelet aggregation at 0.5 uM preincubated for 5 mins followed by 25 uM ADP stimulation after 10 mins by light transmission aggregometric analysis. The method in brief:
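Washed human platelets in an aggregometer. Inhibitor at 0.5 µM. Aggregation induced by 5, 10 or 25 µM ADP; percent inhibition read.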
Target sequence in this assay (P42338 whole entry, looked up, canonical isoform): as the sequence (P42338 whole entry, canonical isoform) above

Data set [4] concerns Platelet. In words: Antiplatelet activity against human washed platelets assessed as reduction in shear-induced stationary platelet adhesionto vWF matrix at 2 uM preincubated for 5 mins followed by blood perfusion after 4 mins. The format is functional, cell-based. The essentials: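 Human whole blood, anticoagulated, perfused over a vWf matrix at 1800 s^-1 for 4 min; stationary platelet adhesion scored. Vehicle DMSO 0.25% taken as 100%. Drug tested up to 5 µM. t test against 0.1 µM drug.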

A short description of data set [5]: Drug level in iv dosed rat serum after 5 mins by LC-MS analysis. The class given is ADME, organism-based. The following applies: read-out: Drug uptake.
Data set [6] can be described thus: Drug level in iv dosed rat serum after 60 mins by LC-MS analysis. The settings on record: read-out: Drug uptake. The format is ADME, organism-based.
Data set [7] has as its target T1, Phosphatidylinositol 4,5-bisphosphate 3-kinase catalytic subunit beta isoform. In words: Inhibition of PI3Kbeta in human washed platelets assessed as suppression of ADP-induced platelet aggregation at 1 to 1000 nM preincubated for 5 mins followed by ADP stimulation after 10 mins by light transmission aggregometric analysis. The essentials: (§2)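 Washed human platelets in a conventional aggregometer. Aggregation induced by ADP; IC50 taken from the dose-response curve.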
Target sequence in this assay (P42338 whole entry, looked up, canonical isoform): as the sequence (P42338 whole entry, canonical isoform) above

For data set [8] the target is unchanged. In words: Inhibition of PI3Kbeta in human washed platelets assessed as suppression of ADP-induced platelet aggregation preincubated for 5 mins followed by ADP stimulation after 10 mins by light transmission aggregometric analysis. The essentials: as §2
Target sequence in this assay (P42338 whole entry, looked up, canonical isoform): as the sequence (P42338 whole entry, canonical isoform) above
Data set [9] is described as follows: Inhibition of PI3Kbeta in human washed platelets assessed as suppression of TRAP-induced platelet aggregation at 10 to 1000 nM preincubated for 5 mins followed by TRAP stimulation after 10 mins by light transmission aggregometric analysis.
In data set [10] the test system is Platelet. In words: […] activity in human washed platelets assessed as […] ADP-induced platelet aggregation at 10 to 1000 nM preincubated for 5 mins followed by ADP stimulation after 10 mins by light transmission aggregometric analysis. The format is functional, cell-based.

Regarding `CC(C)C[C@H](N)CC(=O)N1CCN(c2nc(N3CCOCC3)nc(-n3c(C(F)F)nc4ccccc43)n2)CC1`, the IC50 (commonly the concentration that inhibits the measured activity by half) in data set [1] was > 10000 nM; in data set [2] it was 9100 nM. In [1], `CC(=O)NC1CCN(c2nc(N3CCOCC3)nc(-n3c(C(F)F)nc4ccccc43)n2)CC1` returned an IC50 of 521 nM. Turning to `C[C@H](N)C(=O)N1CCC(c2nc(N3CCOCC3)nc(-n3c(C(F)F)nc4ccccc43)n2)CC1`, the IC50 in data set [1] came out at 540 nM; in data set [2], 1090 nM. Take `Cc1cc(C(C)Nc2ccccc2)c2nc(N3CCOCC3)cc(=O)n2c1` (stereo not drawn): the inhibition entry in data set [3] and in [4] was “Active” throughout. For the same compound, the concentration at 5 min in data set [5] was found to be 2000 nM. Further, the concentration at 1 h in [6] stood at 200 nM. For `C[C@H](N)C(=O)N1CCN(c2nc(N3CCOCC3)nc(-n3c(C(F)F)nc4ccccc43)n2)CC1`, in data set [7], the inhibition entry was “Active”. With `N[C@@H](CC(=O)N1CCN(c2nc(N3CCOCC3)nc(-n3c(C(F)F)nc4ccccc43)n2)CC1)c1ccccc1`, the IC50 in data set [1] worked out at 1800 nM; in data set [2] it was 17000 nM. Regarding `NCC(=O)NC1CCCN(c2nc(N3CCOCC3)nc(-n3c(C(F)F)nc4ccccc43)n2)C1` (stereo not drawn), the IC50 in data set [1] was determined as 1210 nM.

Turning to `O=C([C@@H]1CCCN1)N1CCN(c2nc(N3CCOCC3)nc(-n3c(C(F)F)nc4ccccc43)n2)CC1`, the inhibition result in [8] is “Dose-dependent effect”. Besides, the inhibition entry in [9] was “Active”. Regarding `NCCCC[C@H](N)C(=O)N1CCN(c2nc(N3CCOCC3)nc(-n3c(C(F)F)nc4ccccc43)n2)CC1`, the result in data set [10] was Active.

In data set [1], `NCC(=O)N1CCC(Nc2nc(N3CCOCC3)nc(-n3c(C(F)F)nc4ccccc43)n2)CC1` showed an IC50 of 1060 nM. `O=C(C1CCNCC1)N1CCN(c2nc(N3CCOCC3)nc(-n3c(C(F)F)nc4ccccc43)n2)CC1`: the IC50 in [1] came out at 3210 nM; in data set [2] it was 330 nM. For `O=C(C1CCCN1)N1CCC(c2nc(N3CCOCC3)nc(-n3c(C(F)F)nc4ccccc43)n2)CC1` (single isomer, unassigned), half-maximal inhibition in data set [1] (IC50) required 2000 nM. On the same count and under the same terms, the result for `NCC1CCN(c2nc(N3CCOCC3)nc(-n3c(C(F)F)nc4ccccc43)n2)CC1` reads 811 nM. Regarding `NCC(=O)N1CCC(c2nc(N3CCOCC3)nc(-n3c(C(F)F)nc4ccccc43)n2)CC1`, the IC50 in data set [1] came to 360 nM; in [2], 120 nM. As to `NC1CCCN(c2nc(N3CCOCC3)nc(-n3c(C(F)F)nc4ccccc43)n2)C1` (stereo not drawn), the half-maximal inhibitory concentration (IC50) in [1] was 554 nM. Still for that read-out and setting: the result for `FC(F)c1nc2ccccc2n1-c1nc(NC2CCNCC2)nc(N2CCOCC2)n1` reads 2110 nM. On to `C[C@@H](N)C(=O)N1CCC(c2nc(N3CCOCC3)nc(-n3c(C(F)F)nc4ccccc43)n2)CC1`, for which the IC50 is 3200 nM in data set [1] and 740 nM in data set [2]. Turning to `O=C([C@H]1CCCN1)N1CCN(c2nc(N3CCOCC3)nc(-n3c(C(F)F)nc4ccccc43)n2)CC1`, the IC50 amounted to 36 nM in [1] and 12 nM in data set [2]. Further, the inhibition entry in [8] was “Dose-dependent effect”. In data set [9], the inhibition result is “Active”.

For `NCC(=O)NC1CCN(c2nc(N3CCOCC3)nc(-n3c(C(F)F)nc4ccccc43)n2)CC1`, the IC50 in data set [1] came out at 1330 nM. Still for that read-out and setting: the result for `NCC(=O)NCC1CCN(c2nc(N3CCOCC3)nc(-n3c(C(F)F)nc4ccccc43)n2)CC1` reads 428 nM.

`NC1CCN(c2nc(N3CCOCC3)nc(-n3c(C(F)F)nc4ccccc43)n2)CC1` registered an IC50 in [1] of 955 nM. On to `NCCC1CCN(c2nc(N3CCOCC3)nc(-n3c(C(F)F)nc4ccccc43)n2)CC1`, for which the concentration for half-maximal inhibition (IC50) worked out at 190 nM in [1] and 1000 nM in data set [2]. Also, the inhibition entry in data set [7] and in [9] was “Active” throughout.
